The source made the active and inactive calls. The rule behind the calls is not given here. Square brackets hold non-standard residues; d marks the D form. Peptide text beside a SMILES is read from it. Phe(4-NO2) = N[C@@H](Cc1ccc([N+](=O)[O-])cc1)C(=O)O; Phe(4-N3) = [N-]=[N+]=Nc1ccc(C[C@H](N)C(=O)O)cc1; Phe(4-N2+) = N#[N+]c1ccc(C[C@H](N)C(=O)O)cc1; Sar = CNCC(=O)O
Key:
Oryctolagus cuniculus [1] = organism: Oryctolagus cuniculus; test: Intrinsic activity at angiotensin 2 receptor in albino New Zealand rabbit aorta in absence of UV light; format: tissue-based
Method in brief: (§1)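 Rabbit aortic strips were suspended in Krebs solution at 37 °C, gassed with 95% O2/5% CO2, at 2.0 g tension, and equilibrated 60–90 min with bath changes every 10–15 min. Isometric contraction was recorded by force transducer in the dark. PD2 is the −log agonist concentration giving half-maximal contraction. pA2 is the −log antagonist concentration reducing a double agonist dose to a single-dose response. αE is intrinsic activity.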

Oryctolagus cuniculus [2] = organism: Oryctolagus cuniculus; test: Agonist activity at angiotensin 2 receptor in albino New Zealand rabbit aorta in absence of UV light; format: tissue-based; method in brief: as §1
Oryctolagus cuniculus [3] = organism: Oryctolagus cuniculus; test: Binding affinity to angiotensin 2 receptor in albino New Zealand rabbit aorta relative to [Sar1]AT in absence of UV light
Oryctolagus cuniculus [4] = organism: Oryctolagus cuniculus; test: Inactivation of angiotensin 2 receptor in albino New Zealand rabbit aorta assessed as relaxation of angiotensin-induced contraction at 5 uM treated for 180 mins followed by UV light exposed for 10 mins relative to control in presence of noradrenaline; format: tissue-based; set-up: scale not given: the % may be the effect or the level left
Method in brief: (§2)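 Strips in Krebs at 37 °C (95% O2/5% CO2, 2.0 g tension) received AT 0.2 μM at 60 and 120 min. The control agonist was noradrenaline for aorta and serotonin for stomach. At 180 min, peptide plus (4'amino)Phe 0.6 mM was added; after 5 min at maximal contraction, strips were UV-irradiated (365 nm black light) for 10 min and washed. AT response at 280 min was expressed as % of nonirradiated references. At least seven experiments; mean ± SE.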

Oryctolagus cuniculus [5] = organism: Oryctolagus cuniculus; test: Inactivation of angiotensin 2 receptor in albino New Zealand rabbit aorta assessed as relaxation of angiotensin-induced contraction at 5 uM treated for 180 mins followed by UV light exposed for 10 mins relative to control in presence of [Leu8]-AT; format: tissue-based; set-up: scale not given: the % may be the effect or the level left
Method in brief: (§3)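 Protection protocol: aortic strips in Krebs at 37 °C were given AT 0.2 μM at 60 and 120 min, then preincubated 15 min with [Leu8]AT 5 μM (final) before the photolabel plus (4'amino)Phe 0.6 mM. After 5 min at maximal contraction, strips were UV-irradiated 10 min and washed only after photolysis. Residual AT response at 280 min was expressed as % of nonirradiated, identically incubated references.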

[6] = Antagonist activity at angiotensin 2 receptor in albino New Zealand rabbit aorta in absence of UV light; format: tissue-based, Oryctolagus cuniculus; method in brief: as §1
Oryctolagus cuniculus [7] = organism: Oryctolagus cuniculus; test: Inactivation of angiotensin 2 receptor in albino New Zealand rabbit aorta assessed as relaxation of angiotensin-induced contraction at 10 uM treated for 180 mins followed by UV light exposed for 10 mins relative to control in presence of noradrenaline; format: tissue-based; set-up: scale not given: the % may be the effect or the level left; method in brief: as §2
Oryctolagus cuniculus [8] = organism: Oryctolagus cuniculus; test: Inactivation of angiotensin 2 receptor in albino New Zealand rabbit aorta assessed as relaxation of angiotensin-induced contraction at 10 uM treated for 180 mins followed by UV light exposed for 10 mins relative to control in presence of [Leu8]-AT; format: tissue-based; set-up: scale not given: the % may be the effect or the level left; method in brief: as §3
[9] = molecular target: T1, Angiotensin II receptor (Rattus norvegicus) (UniProt P29089+P25095+P35351); test: Inactivation of angiotensin 2 receptor in Wistar rat stomach assessed as relaxation of angiotensin-induced contraction at 1 uM treated for 180 mins followed by UV light exposed for 10 mins relative to control in presence of serotonin; method in brief: as §2
Oryctolagus cuniculus [10] = organism: Oryctolagus cuniculus; test: Inactivation of angiotensin 2 receptor in albino New Zealand rabbit aorta assessed as relaxation of angiotensin-induced contraction at 0.2 uM treated for 180 mins followed by UV light exposed for 10 mins relative to control in presence of noradrenaline; format: tissue-based; set-up: scale not given: the % may be the effect or the level left; method in brief: as §2
Oryctolagus cuniculus [11] = organism: Oryctolagus cuniculus; test: Inactivation of angiotensin 2 receptor in albino New Zealand rabbit aorta assessed as relaxation of angiotensin-induced contraction at 0.2 uM treated for 180 mins followed by UV light exposed for 10 mins relative to control in presence of [Leu8]-AT; format: tissue-based; set-up: scale not given: the % may be the effect or the level left; method in brief: as §3
Oryctolagus cuniculus [12] = organism: Oryctolagus cuniculus; test: Inactivation of angiotensin 2 receptor in albino New Zealand rabbit aorta assessed as relaxation of angiotensin-induced contraction at 0.4 uM treated for 180 mins followed by UV light exposed for 10 mins relative to control in presence of noradrenaline; format: tissue-based; set-up: scale not given: the % may be the effect or the level left; method in brief: as §2
Oryctolagus cuniculus [13] = organism: Oryctolagus cuniculus; test: Inactivation of angiotensin 2 receptor in albino New Zealand rabbit aorta assessed as relaxation of angiotensin-induced contraction at 0.4 uM treated for 180 mins followed by UV light exposed for 10 mins relative to control in presence of [Leu8]-AT; format: tissue-based; set-up: scale not given: the % may be the effect or the level left; method in brief: as §3
[14] = molecular target: T1, Angiotensin II receptor (Rattus norvegicus); test: Inactivation of angiotensin 2 receptor in Wistar rat aorta assessed as relaxation of angiotensin-induced contraction at 0.1 uM treated for 180 mins followed by UV light exposed for 10 mins relative to control in presence of noradrenaline; method in brief: as §2

| RBA (Oryctolagus cuniculus [3]) [%] | Compound | Intrinsic activity (Oryctolagus cuniculus [1]) | pD2 (Oryctolagus cuniculus [2]) | Activity (Oryctolagus cuniculus [7]) [%] | other results |
| --- | --- | --- | --- | --- | --- |
| 1.3 | CNCC(=O)N[C@@H](CCCNC(=N)N)C(=O)N[C@H](C(=O)N[C@@H](Cc1ccc([N+]#N)cc1)C(=O)N[C@H](C(=O)N[C@@H](Cc1cnc[nH]1)C(=O)N1CCC[C@H]1C(=O)N[C@@H](Cc1ccc([N+]#N)cc1)C(=O)O)C(C)C)C(C)C (H-[Sar]RV[Phe(4-N2+)]VHP[Phe(4-N2+)]-OH) | 1 | 7.36 | – | – |
| 0.66 | CNCC(=O)N[C@@H](CCCNC(=N)N)C(=O)N[C@H](C(=O)N[C@@H](Cc1ccc([N+]#N)cc1)C(=O)N[C@H](C(=O)N[C@@H](Cc1cnc[nH]1)C(=O)N1CCC[C@H]1C(=O)N[C@@H](Cc1ccccc1)C(=O)O)C(C)C)C(C)C (H-[Sar]RV[Phe(4-N2+)]VHPF-OH) | 1 | 7.05 | – | – |
| 0.06 | CNCC(=O)N[C@@H](CCCNC(=N)N)C(=O)N[C@H](C(=O)N[C@@H](Cc1ccc([N+](=O)[O-])cc1)C(=O)N[C@H](C(=O)N[C@@H](Cc1cnc[nH]1)C(=O)N1CCC[C@H]1C(=O)N[C@@H](Cc1ccc([N+](=O)[O-])cc1)C(=O)O)C(C)C)C(C)C (H-[Sar]RV[Phe(4-NO2)]VHP[Phe(4-NO2)]-OH) | 0.5 | 6.02 | 99 | – |
| 69 | CNCC(=O)N[C@@H](CCCNC(=N)N)C(=O)N[C@H](C(=O)N[C@@H](Cc1ccc(O)cc1)C(=O)N[C@H](C(=O)N[C@@H](Cc1cnc[nH]1)C(=O)N1CCC[C@H]1C(=O)N[C@@H](Cc1ccc([N+](=O)[O-])cc1)C(=O)O)C(C)C)C(C)C | 0.46 | 9.07 | – | Activity (Oryctolagus cuniculus [12]): 95% |

Further lines, the molecule ahead of its results:

| Compound | RBA (Oryctolagus cuniculus [3]) [%] | Intrinsic activity (Oryctolagus cuniculus [1]) | pD2 (Oryctolagus cuniculus [2]) | Activity (Oryctolagus cuniculus [7]) [%] | other results |
| --- | --- | --- | --- | --- | --- |
| CNCC(=O)N[C@@H](CCCNC(=N)N)C(=O)N[C@H](C(=O)N[C@@H](Cc1ccc(N=[N+]=[N-])cc1)C(=O)N[C@H](C(=O)N[C@@H](Cc1cnc[nH]1)C(=O)N1CCC[C@H]1C(=O)N[C@@H](Cc1ccccc1)C(=O)O)C(C)C)C(C)C (H-[Sar]RV[Phe(4-N3)]VHPF-OH) | 0.26 | 0.75 | 6.65 | – | Activity (Oryctolagus cuniculus [4]): 98%; Activity (Oryctolagus cuniculus [5]): 64% |
| CNCC(=O)N[C@@H](CCCNC(=N)N)C(=O)N[C@H](C(=O)N[C@@H](Cc1ccc([N+](=O)[O-])cc1)C(=O)N[C@H](C(=O)N[C@@H](Cc1cnc[nH]1)C(=O)N1CCC[C@H]1C(=O)N[C@@H](Cc1ccccc1)C(=O)O)C(C)C)C(C)C (H-[Sar]RV[Phe(4-NO2)]VHPF-OH) | 0 | 0 | < 5 | 105 | pA2 [6]: < 5; Activity (Oryctolagus cuniculus [8]): 102%; inhibition [9]: inactive |
| CNCC(=O)N[C@@H](CCCNC(=N)N)C(=O)N[C@H](C(=O)N[C@@H](Cc1ccc(N=[N+]=[N-])cc1)C(=O)N[C@H](C(=O)N[C@@H](Cc1cnc[nH]1)C(=O)N1CCC[C@H]1C(=O)N[C@@H](Cc1ccc(N=[N+]=[N-])cc1)C(=O)O)C(C)C)C(C)C (H-[Sar]RV[Phe(4-N3)]VHP[Phe(4-N3)]-OH) | 0.07 | 0.8 | 6.12 | 100 | Activity (Oryctolagus cuniculus [8]): 92% |
| CNCC(=O)N[C@@H](CCCNC(=N)N)C(=O)N[C@H](C(=O)N[C@@H](Cc1ccc(O)cc1)C(=O)N[C@H](C(=O)N[C@@H](Cc1cnc[nH]1)C(=O)N1CCC[C@H]1C(=O)N[C@@H](Cc1ccccc1)C(=O)O)C(C)C)C(C)C (H-[Sar]RVYVHPF-OH) | – | 1 | 9.23 | – | Activity (Oryctolagus cuniculus [10]): 100%; Activity (Oryctolagus cuniculus [11]): 100% |
| CNCC(=O)N[C@@H](CCCNC(=N)N)C(=O)N[C@H](C(=O)N[C@@H](Cc1ccc(O)cc1)C(=O)N[C@H](C(=O)N[C@@H](Cc1cnc[nH]1)C(=O)N1CCC[C@H]1C(=O)N[C@@H](Cc1ccc(N=[N+]=[N-])cc1)C(=O)O)C(C)C)C(C)C | 31 | 1 | 8.72 | – | Activity (Oryctolagus cuniculus [12]): 100%; Activity (Oryctolagus cuniculus [13]): 103%; inhibition [14]: Active |
| CNCC(=O)N[C@@H](CCCNC(=N)N)C(=O)N[C@H](C(=O)N[C@@H](Cc1ccc(O)cc1)C(=O)N[C@H](C(=O)N[C@@H](Cc1cnc[nH]1)C(=O)N1CCC[C@H]1C(=O)N[C@@H](Cc1ccc([N+]#N)cc1)C(=O)O)C(C)C)C(C)C | 13 | 1 | 8.33 | – | Activity (Oryctolagus cuniculus [4]): 78%; Activity (Oryctolagus cuniculus [5]): 72% |

— ChEMBL document CHEMBL3244362, “Photoaffinity labeling of the angiotensin II receptor. 3. Receptor inactivation with photolabile hormone analogues” (J Med Chem, 1979)
